The results in this text go back to ChEMBL document CHEMBL1165965, “Synthesis and structure-activity relationships of 1,2,3,4-tetrahydropyrido[2,3-b]pyrazines as potent and selective inhibitors of the anaplastic lymphoma kinase” (Bioorg Med Chem, 2010).

Some results are limits rather than exact numbers.

Usually inhibition stands for the percentage by which the read-out fell short of the control.

Test [1] has as its target Tyrosine-protein kinase receptor UFO (Homo sapiens) (UniProt P30530). Put plainly: Inhibition of AXL at 1 uM. In short, it runs like this:
(§1)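 Ambit KINOMEscan screen at a single concentration across a 250–400 kinase panel, recorded as percent inhibition. Selectivity was expressed as S(90), the fraction of kinases inhibited >90%.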

For test [2], the target named is T1, Serine/threonine-protein kinase tousled-like 1 (Homo sapiens) (UniProt Q9UKI8).
T1 sequence (whole entry): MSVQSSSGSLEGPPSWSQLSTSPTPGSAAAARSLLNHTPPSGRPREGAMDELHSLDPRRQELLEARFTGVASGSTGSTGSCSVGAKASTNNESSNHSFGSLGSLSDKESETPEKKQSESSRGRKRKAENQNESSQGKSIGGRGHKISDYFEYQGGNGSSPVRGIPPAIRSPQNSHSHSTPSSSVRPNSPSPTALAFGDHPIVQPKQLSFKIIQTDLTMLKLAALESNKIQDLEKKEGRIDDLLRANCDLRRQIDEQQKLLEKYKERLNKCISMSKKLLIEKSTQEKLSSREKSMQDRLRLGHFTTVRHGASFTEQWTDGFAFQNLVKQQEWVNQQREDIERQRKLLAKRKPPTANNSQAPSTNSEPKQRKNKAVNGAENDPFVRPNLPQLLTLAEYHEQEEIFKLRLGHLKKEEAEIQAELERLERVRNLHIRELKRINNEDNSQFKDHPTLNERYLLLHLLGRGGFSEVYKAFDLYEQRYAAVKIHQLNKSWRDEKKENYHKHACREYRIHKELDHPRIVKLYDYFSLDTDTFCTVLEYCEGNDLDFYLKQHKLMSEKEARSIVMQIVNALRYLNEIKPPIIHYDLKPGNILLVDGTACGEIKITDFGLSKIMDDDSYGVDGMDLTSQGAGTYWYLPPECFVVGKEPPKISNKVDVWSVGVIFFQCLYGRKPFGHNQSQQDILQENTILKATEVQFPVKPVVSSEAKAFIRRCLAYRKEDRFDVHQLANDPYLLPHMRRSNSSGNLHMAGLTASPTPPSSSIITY
Description: Inhibition of TLK1 at 1 uM.

Test [3] has as its target T2, Mitogen-activated protein kinase 12 (Homo sapiens) (UniProt P53778).
T2 sequence (whole entry): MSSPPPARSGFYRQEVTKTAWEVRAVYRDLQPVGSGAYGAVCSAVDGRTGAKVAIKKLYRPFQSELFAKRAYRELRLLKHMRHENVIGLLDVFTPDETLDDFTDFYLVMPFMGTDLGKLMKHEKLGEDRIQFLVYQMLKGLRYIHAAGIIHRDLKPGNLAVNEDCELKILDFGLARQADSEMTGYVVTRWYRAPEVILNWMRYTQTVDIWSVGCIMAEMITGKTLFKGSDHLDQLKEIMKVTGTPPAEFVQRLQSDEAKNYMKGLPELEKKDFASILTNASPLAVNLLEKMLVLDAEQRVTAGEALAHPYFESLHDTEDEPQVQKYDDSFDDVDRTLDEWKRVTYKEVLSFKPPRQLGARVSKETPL
Description: Inhibition of p38-gamma at 1 uM.

Test [4] has as its target T3, Serine/threonine-protein kinase D3 (Homo sapiens) (UniProt O94806).
T3 sequence (whole entry): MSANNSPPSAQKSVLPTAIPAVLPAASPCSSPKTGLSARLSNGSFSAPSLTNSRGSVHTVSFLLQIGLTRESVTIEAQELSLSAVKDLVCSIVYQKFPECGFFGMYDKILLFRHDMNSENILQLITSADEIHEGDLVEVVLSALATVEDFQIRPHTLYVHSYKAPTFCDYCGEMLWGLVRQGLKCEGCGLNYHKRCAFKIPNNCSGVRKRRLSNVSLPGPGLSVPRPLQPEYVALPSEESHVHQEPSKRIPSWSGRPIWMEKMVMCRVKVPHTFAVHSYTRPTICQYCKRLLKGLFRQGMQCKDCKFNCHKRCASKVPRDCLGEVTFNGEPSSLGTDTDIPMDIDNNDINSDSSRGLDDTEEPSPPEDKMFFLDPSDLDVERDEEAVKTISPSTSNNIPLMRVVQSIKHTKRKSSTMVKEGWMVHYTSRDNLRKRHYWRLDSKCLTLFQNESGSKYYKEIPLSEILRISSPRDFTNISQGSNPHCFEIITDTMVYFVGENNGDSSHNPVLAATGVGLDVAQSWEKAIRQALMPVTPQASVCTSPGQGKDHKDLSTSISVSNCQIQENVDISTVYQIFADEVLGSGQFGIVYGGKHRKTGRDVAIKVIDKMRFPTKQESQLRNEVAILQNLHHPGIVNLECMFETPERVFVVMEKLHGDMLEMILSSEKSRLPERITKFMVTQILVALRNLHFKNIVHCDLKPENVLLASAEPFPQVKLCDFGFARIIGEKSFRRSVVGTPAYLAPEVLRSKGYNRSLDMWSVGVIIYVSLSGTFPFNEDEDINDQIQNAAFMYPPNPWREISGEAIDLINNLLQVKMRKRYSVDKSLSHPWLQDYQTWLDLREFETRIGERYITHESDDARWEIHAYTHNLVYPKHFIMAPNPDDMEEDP
Put plainly: Inhibition of PRKD3 at 1 uM.

Test [5] concerns the target RAF proto-oncogene serine/threonine-protein kinase (Homo sapiens) (UniProt P04049). Description: Inhibition of RAF1 at 1 uM.
Test [6] addresses Ephrin type-A receptor 4 (Homo sapiens) (UniProt P54764). Put plainly: Inhibition of EPHA4 at 1 uM. In a few lines: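 Single-concentration screen using Ambit Bioscience KINOMEscan technology across a panel of 250–400 kinases. Per-kinase inhibition from this screen was summarized as S(90), the fraction of kinases inhibited by more than 90%.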
The target of test [7] is SRSF protein kinase 3 (Homo sapiens) (UniProt Q9UPE1). Description: Inhibition of SRPK3 at 1 uM.
Test [8] concerns the target LIM domain kinase 2 (Homo sapiens) (UniProt P53671). Put plainly: Inhibition of LIMK2 at 1 uM. In short, it runs like this:
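Single-concentration screen on the Ambit KINOMEscan platform, run against a panel of 250–400 kinases. Per-kinase inhibition was also summarized as S(90), the fraction of kinases inhibited by more than 90%.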

The test system of test [9] is Serine/threonine-protein kinase B-raf (Homo sapiens), P15056 [V600E]. Description: Inhibition of BRAF V600E mutant at 1 uM. In short, it runs like this:
as §1

In test [10] the target is Serine/threonine-protein kinase PAK 4 (Homo sapiens) (UniProt O96013). Put plainly: Inhibition of PAK4 at 1 uM.
Sequence of Serine/threonine-protein kinase PAK 4 (Homo sapiens) (O96013 whole entry, looked up): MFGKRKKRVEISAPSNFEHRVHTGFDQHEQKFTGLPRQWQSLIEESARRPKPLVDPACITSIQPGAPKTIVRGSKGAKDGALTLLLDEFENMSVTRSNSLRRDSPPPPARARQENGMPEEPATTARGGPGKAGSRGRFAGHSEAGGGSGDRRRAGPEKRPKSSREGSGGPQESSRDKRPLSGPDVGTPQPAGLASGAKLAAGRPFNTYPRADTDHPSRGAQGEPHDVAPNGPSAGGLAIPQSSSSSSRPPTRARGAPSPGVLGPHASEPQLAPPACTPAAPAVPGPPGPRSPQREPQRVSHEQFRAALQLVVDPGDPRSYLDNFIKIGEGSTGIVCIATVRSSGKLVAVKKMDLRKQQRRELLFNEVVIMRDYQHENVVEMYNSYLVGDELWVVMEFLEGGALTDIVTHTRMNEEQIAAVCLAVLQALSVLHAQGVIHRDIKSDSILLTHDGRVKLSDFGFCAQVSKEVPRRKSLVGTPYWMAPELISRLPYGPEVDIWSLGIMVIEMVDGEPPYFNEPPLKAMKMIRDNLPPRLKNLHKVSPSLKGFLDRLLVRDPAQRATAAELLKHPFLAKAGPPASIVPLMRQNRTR

Sequence of Ephrin type-A receptor 4 (Homo sapiens) (P54764 whole entry): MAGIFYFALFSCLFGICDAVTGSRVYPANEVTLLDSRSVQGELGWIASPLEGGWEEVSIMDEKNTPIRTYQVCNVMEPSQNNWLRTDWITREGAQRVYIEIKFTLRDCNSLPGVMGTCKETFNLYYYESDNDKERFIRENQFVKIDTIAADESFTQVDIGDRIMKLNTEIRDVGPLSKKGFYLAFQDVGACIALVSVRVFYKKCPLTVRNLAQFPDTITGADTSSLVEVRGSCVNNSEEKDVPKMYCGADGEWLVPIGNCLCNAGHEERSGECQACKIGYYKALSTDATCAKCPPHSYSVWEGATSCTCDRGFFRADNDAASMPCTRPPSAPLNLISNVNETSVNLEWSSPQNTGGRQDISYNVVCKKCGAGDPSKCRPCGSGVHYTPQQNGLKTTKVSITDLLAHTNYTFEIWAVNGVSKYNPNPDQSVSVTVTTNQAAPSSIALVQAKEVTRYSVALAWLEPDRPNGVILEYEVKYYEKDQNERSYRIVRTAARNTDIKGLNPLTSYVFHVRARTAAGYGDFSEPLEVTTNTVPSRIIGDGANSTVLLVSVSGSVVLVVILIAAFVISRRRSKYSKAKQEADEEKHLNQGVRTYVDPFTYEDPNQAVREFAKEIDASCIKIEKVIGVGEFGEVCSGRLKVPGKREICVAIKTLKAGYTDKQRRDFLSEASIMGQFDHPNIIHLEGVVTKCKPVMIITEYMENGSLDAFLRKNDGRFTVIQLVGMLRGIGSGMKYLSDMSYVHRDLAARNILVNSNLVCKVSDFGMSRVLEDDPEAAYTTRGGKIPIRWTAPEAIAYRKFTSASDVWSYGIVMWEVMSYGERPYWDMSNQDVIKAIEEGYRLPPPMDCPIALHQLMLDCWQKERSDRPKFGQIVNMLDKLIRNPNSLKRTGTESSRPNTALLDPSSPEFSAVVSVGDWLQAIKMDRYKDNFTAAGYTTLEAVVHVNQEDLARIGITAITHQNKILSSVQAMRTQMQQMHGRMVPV
Sequence of Serine/threonine-protein kinase B-raf (Homo sapiens), P15056 [V600E] (P15056 whole entry V600E): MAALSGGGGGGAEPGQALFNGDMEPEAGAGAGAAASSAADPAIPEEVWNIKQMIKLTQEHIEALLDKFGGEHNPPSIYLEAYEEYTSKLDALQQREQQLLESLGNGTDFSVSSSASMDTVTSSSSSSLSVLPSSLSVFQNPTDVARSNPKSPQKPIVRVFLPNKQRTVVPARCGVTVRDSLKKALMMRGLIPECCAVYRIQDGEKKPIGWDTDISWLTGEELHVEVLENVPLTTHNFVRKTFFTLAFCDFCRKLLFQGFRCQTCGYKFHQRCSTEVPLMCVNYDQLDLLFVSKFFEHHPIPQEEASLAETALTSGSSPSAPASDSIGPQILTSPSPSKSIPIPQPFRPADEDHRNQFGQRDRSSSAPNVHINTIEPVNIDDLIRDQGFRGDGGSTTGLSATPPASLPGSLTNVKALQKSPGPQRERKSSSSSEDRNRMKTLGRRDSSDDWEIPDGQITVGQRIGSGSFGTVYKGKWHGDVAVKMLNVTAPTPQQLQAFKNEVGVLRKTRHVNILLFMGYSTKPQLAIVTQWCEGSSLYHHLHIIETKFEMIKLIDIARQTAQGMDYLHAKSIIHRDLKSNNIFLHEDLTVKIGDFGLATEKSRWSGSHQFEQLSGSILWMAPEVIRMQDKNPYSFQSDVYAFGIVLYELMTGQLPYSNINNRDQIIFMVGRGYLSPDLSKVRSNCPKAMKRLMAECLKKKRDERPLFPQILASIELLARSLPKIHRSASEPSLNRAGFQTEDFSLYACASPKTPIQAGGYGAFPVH
Sequence of LIM domain kinase 2 (Homo sapiens) (P53671 whole entry, looked up, the tested form may be a part): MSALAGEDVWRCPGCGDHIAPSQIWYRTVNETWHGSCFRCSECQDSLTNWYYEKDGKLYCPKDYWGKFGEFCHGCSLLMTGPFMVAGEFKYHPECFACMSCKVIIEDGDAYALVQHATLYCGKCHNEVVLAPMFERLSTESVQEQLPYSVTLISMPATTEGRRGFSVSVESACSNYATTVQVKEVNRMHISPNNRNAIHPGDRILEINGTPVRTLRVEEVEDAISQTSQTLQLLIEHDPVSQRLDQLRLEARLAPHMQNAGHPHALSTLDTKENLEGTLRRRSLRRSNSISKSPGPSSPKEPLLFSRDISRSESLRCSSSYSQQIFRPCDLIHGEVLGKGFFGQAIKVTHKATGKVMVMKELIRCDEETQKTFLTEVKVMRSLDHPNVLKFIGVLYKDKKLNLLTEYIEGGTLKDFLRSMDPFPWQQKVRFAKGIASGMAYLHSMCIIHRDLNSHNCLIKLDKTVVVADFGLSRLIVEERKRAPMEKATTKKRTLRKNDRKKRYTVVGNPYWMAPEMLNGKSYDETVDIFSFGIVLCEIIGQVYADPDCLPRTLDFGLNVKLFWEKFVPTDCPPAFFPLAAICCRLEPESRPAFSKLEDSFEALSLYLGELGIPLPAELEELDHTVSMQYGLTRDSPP
Sequence of SRSF protein kinase 3 (Homo sapiens) (Q9UPE1 whole entry, the tested form may be a part): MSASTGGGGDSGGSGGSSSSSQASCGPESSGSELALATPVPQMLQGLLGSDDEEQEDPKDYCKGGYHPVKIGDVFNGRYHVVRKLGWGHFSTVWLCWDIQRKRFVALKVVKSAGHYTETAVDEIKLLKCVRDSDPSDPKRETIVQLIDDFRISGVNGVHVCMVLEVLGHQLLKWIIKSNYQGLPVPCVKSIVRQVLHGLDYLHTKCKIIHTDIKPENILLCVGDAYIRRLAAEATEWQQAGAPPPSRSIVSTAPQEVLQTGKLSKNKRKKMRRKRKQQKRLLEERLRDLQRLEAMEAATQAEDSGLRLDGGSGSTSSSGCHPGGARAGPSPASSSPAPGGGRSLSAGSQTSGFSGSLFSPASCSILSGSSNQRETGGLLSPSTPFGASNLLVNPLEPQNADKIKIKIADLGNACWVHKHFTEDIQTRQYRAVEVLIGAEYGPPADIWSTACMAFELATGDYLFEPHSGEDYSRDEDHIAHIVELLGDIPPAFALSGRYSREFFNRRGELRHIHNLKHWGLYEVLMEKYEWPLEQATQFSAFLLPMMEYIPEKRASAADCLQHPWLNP
Sequence of RAF proto-oncogene serine/threonine-protein kinase (Homo sapiens) (P04049 whole entry): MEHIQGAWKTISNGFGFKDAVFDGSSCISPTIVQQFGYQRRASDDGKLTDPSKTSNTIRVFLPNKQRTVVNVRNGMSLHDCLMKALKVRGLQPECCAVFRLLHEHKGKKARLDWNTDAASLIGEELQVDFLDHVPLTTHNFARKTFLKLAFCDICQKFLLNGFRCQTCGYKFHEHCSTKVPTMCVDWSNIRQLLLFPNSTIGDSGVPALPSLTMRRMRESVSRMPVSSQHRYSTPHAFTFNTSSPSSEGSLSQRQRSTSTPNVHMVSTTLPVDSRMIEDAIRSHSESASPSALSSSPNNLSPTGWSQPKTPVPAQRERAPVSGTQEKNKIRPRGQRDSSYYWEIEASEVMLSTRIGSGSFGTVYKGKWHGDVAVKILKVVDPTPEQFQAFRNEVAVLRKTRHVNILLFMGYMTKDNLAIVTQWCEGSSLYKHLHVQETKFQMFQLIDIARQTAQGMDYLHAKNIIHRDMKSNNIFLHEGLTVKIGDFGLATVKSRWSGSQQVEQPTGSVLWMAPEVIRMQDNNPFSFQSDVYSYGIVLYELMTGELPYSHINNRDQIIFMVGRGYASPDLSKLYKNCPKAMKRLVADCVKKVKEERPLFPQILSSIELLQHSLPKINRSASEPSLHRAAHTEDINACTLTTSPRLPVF

Regarding `FC(F)(F)c1ccc(Cl)cc1CN1CCNc2ncc(-c3ccnc(N4CCNCC4)c3)cc21`, the inhibition in test [1], in test [2], in [3], in [4], in test [5] and in test [6] was less than 50% throughout. Besides, the inhibition in test [7], in [8], in [9] and in test [10] was less than 50% in each case.

Take `CN1CCN(c2ccc(-c3cnc4c(c3)N(Cc3cc(F)ccc3F)CCN4)cn2)CC1`: the inhibition in [1], in [2], in [3], in [4], in test [5] and in [6] was less than 50% throughout. Also, the inhibition in [7], in [8], in test [9] and in test [10] was less than 50% each time.

As for `CN1CCN(c2ccc(-c3cnc4c(c3)N(Cc3cc(Cl)ccc3Cl)CCN4)cn2)CC1`, the inhibition in test [1], in test [2], in [3], in test [4], in [5] and in [6] was less than 50% each time. Further, the inhibition in test [7], in test [8], in test [9] and in test [10] was less than 50% throughout.

Consider `O=C(O)c1ccc(-c2cnc3c(c2)N(Cc2cc(Cl)ccc2C(F)(F)F)CCN3)cc1`, for which the inhibition in test [1], in [2], in test [3], in test [5], in [6] and in [8] was less than 50% in each case. Moreover, the inhibition in [9] and in test [10] was less than 50% each time.

As for `CN1CCN(c2ccc(-c3cnc4c(c3)N(Cc3cc(Cl)ccc3C(F)(F)F)CCN4)cn2)CC1`, the inhibition in test [1], in [2], in [3], in test [4], in test [5] and in test [6] was less than 50% throughout. For the same compound, the inhibition in [7], in test [8], in test [9] and in test [10] was less than 50% throughout.

`COC1CCN(C(=O)c2ccc(-c3cnc4c(c3)N(Cc3cc(Cl)ccc3C(F)(F)F)CCN4)cc2)CC1`: the inhibition in [1], in test [2], in test [3], in test [5], in [6] and in test [8] was less than 50% in each case. Further, the inhibition in test [9] and in test [10] was less than 50% each time.

Consider `O=C(c1ccc(-c2cnc3c(c2)N(Cc2cc(Cl)ccc2C(F)(F)F)CCN3)cc1)N1CCC(N2CCCC2)CC1`, for which the inhibition in [1] is 93%; in test [2], less than 50%; in test [3], less than 50%; in [5] it was less than 50%; in test [6], less than 50%; in [8], less than 50%. Further, the inhibition in [9] and in [10] was less than 50% in each case.

In the case of `CN1CCN(c2ccc(-c3cnc4c(c3)N(Cc3c(F)ccc(F)c3Cl)CCN4)cn2)CC1`, the inhibition in test [1], in [2], in [3], in [4], in test [5] and in [6] was less than 50% each time. Also, the inhibition in test [7], in [8], in [9] and in test [10] was less than 50% throughout.

`O=C(c1ccc(-c2cnc3c(c2)N(Cc2cc(Cl)ccc2C(F)(F)F)CCN3)cc1)N1CCCCC1`: the inhibition in test [1], in test [2], in [3], in test [5], in test [6] and in test [8] was less than 50% in each case. The inhibition in test [9] and in test [10] was less than 50% throughout.

For `CC(=O)N1CCN(c2cc(-c3cnc4c(c3)N(Cc3cc(Cl)ccc3C(F)(F)F)CCN4)ccn2)CC1`, the inhibition in test [1], in test [2], in test [3], in [4], in test [5] and in [6] was less than 50% throughout. Besides, the inhibition in test [7], in test [8], in test [9] and in test [10] was less than 50% throughout.
